In experiment [1] the test system is MT4. The experiment is described as follows: The anti-HIV activity in the presence of human serum(hs) performed in MT-4 cells iwith AB+ serum. It is filed as functional. Conditions: read-out: ED50 (the source's name). The method, boiled down:
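MT4 cells infected with HIV-1 IIIB; compounds diluted in human AB+ serum and added after 1 h virus adsorption, final medium 50% human serum plus 10% fetal calf serum. Viral replication measured after 6 days as HIV p24 antigen; ED50 derived.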

Experiment [2] concerns MT4. Nature of the experiment: The anti-HIV activity in the presence of MT-4 cells infected mutants HIV-1:M46I,V82F,[…]. It is filed as functional. Conditions: Homo sapiens, read-out: ED50 (the source's name). The method, boiled down: (§1)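 MT4 cells (2 × 10⁴/well) infected with ritonavir-selected mutant HIV-1 (10–50 TCID₅₀/well). Mutants came from passaging cell-free virus under stepwise-increased ritonavir, then one passage without drug; protease gene sequenced. Compounds from 10 mg/mL DMSO stocks diluted in medium. Viability read by XTT after 6 days; ED50 taken as 50% dose.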

In experiment [3] the test system is MT4. The experiment is described as follows: The anti-HIV activity was evaluated in MT-4 cells using colorimetric XTT assay. MT-4 cells were infected with HIV-1,IIb (in vitro). It is filed as functional. As to conditions: Homo sapiens, read-out: ED50 (the source's name). In short, it runs like this: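 MT4 cells (2 × 10⁴ per well) infected with HIV-1 IIIB at 10–50 TCID50/well. Compounds came from 10 mg/mL DMSO stocks, diluted in medium and added to the cells. Viability was read by XTT after 6 days to monitor the cytopathic effect, and the 50% effective dose (ED50) was determined.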

Experiment [4] has as its system MT4. Nature of the experiment: The anti-HIV activity in the presence of MT-4 cells infected mutants HIV-1:V32I,M46I,V82A. It is filed as functional. As to conditions: Homo sapiens, read-out: ED50 (the source's name). In short, it runs like this: as §1
The subject of experiment [5] is MT4. Nature of the experiment: The anti-HIV activity in the presence of human serum(hs) performed in MT-4 cells with AB+ serum. It is filed as functional. Conditions: read-out: ED50 (the source's name). In short, it runs like this: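 MT4 cells infected with HIV-1 IIIB. Compounds diluted in human AB+ serum were added after 1 h of virus adsorption. Final medium held 50% human serum plus 10% fetal calf serum. Viral replication was read after 6 days as HIV p24 antigen, and the ED50 was derived.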

For experiment [6], the target named is Human immunodeficiency virus type 1 protease (Human immunodeficiency virus 1, UniProt Q72874). Nature of the experiment: Inhibitory activity against HIV-1 protease expressed in Escherichia coli.

For the compound `CNC(=O)[C@@H](NC(=O)[C@H](OCc1ccccc1)[C@H](O)[C@@H](O)[C@@H](OCc1ccccc1)C(=O)N[C@H](C(=O)NC)C(C)C)C(C)C`, the EC50 in experiment [1] was 20000 nM; in experiment [2] it was 20000 nM; in experiment [3], 1500 nM.

Take `CNC(=O)[C@@H](NC(=O)[C@H](OCc1ccc(Br)cc1)[C@H](O)[C@@H](O)[C@@H](OCc1ccc(Br)cc1)C(=O)N[C@H](C(=O)NC)C(C)C)C(C)C`: the EC50 in experiment [4] stood at 1200 nM; in experiment [2], 1000 nM; in experiment [5] it was 2100 nM; in experiment [3], 800 nM. Moreover, in experiment [6], the affinity, expressed as Ki, was 0.3 nM.

In the case of `CNC(=O)[C@@H](NC(=O)[C@H](OCc1ccc(-c2nccs2)cc1)[C@H](O)[C@@H](O)[C@@H](OCc1ccc(-c2nccs2)cc1)C(=O)N[C@H](C(=O)NC)C(C)C)C(C)C`, the EC50 in experiment [4] was above 3000 nM; in experiment [2] it was above 3000 nM; in experiment [5] it was 400 nM; in experiment [3], 300 nM. In experiment [6], the affinity corresponds to a Ki of 0.6 nM.

As to `CNC(=O)[C@@H](NC(=O)[C@H](OCc1ccc(-c2ccsc2)cc1)[C@H](O)[C@@H](O)[C@@H](OCc1ccc(-c2ccsc2)cc1)C(=O)N[C@H](C(=O)NC)C(C)C)C(C)C`, the EC50 in experiment [4] amounted to 300 nM; in experiment [2], 200 nM; in experiment [5], 800 nM; in experiment [3] it was 40 nM.

Regarding `CNC(=O)[C@@H](NC(=O)[C@H](OCc1ccc(-c2cccs2)cc1)[C@H](O)[C@@H](O)[C@@H](OCc1ccc(-c2cccs2)cc1)C(=O)N[C@H](C(=O)NC)C(C)C)C(C)C`, the EC50 in experiment [4] was found to be 300 nM; in experiment [2], 200 nM; in experiment [5], 1000 nM; in experiment [3], 40 nM. The inhibition constant (Ki) (in general, a dissociation constant, usually derived from enzyme kinetics or from competition with a known ligand) in experiment [6] was determined as 1.2 nM.

For `CNC(=O)[C@@H](NC(=O)[C@H](OCc1ccc(-c2ccccc2)cc1)[C@H](O)[C@@H](O)[C@@H](OCc1ccc(-c2ccccc2)cc1)C(=O)N[C@H](C(=O)NC)C(C)C)C(C)C`, the EC50 in experiment [4] came out at 400 nM; in experiment [2], 700 nM; in experiment [5], 800 nM; in experiment [3], 40 nM. Further, the Ki in experiment [6] was 0.7 nM.

`CNC(=O)[C@@H](NC(=O)[C@H](OCc1ccc(-c2cccc([N+](=O)[O-])c2)cc1)[C@H](O)[C@@H](O)[C@@H](OCc1ccc(-c2cccc([N+](=O)[O-])c2)cc1)C(=O)N[C@H](C(=O)NC)C(C)C)C(C)C`: the EC50 is 1100 nM in experiment [4], 40 nM in experiment [2], 1100 nM in experiment [5] and 50 nM in experiment [3]. Moreover, in experiment [6], affinity was put at a Ki of 1.4 nM.

The compound `CNC(=O)[C@@H](NC(=O)[C@H](OCc1ccc(CCc2ccccc2)cc1)[C@H](O)[C@@H](O)[C@@H](OCc1ccc(CCc2ccccc2)cc1)C(=O)N[C@H](C(=O)NC)C(C)C)C(C)C` showed a Ki in experiment [6] of 3.8 nM. In addition, the EC50 in experiment [3] was found to be 2100 nM.

Consider `CNC(=O)[C@@H](NC(=O)[C@H](OCc1ccc(/C=C/C(=O)OC)cc1)[C@H](O)[C@@H](O)[C@@H](OCc1ccc(/C=C/C(=O)OC)cc1)C(=O)N[C@H](C(=O)NC)C(C)C)C(C)C`, for which the EC50 came to 5700 nM in experiment [5] and 800 nM in experiment [3]. The affinity in experiment [6], expressed as Ki, was 0.09 nM.

`CNC(=O)[C@@H](NC(=O)[C@H](OCc1ccc(C2=C(O)C(=O)CCC2)cc1)[C@H](O)[C@@H](O)[C@@H](OCc1ccc(C2=C(O)C(=O)CCC2)cc1)C(=O)N[C@H](C(=O)NC)C(C)C)C(C)C`: the EC50 was found to be 20000 nM in experiment [5] and 3700 nM in experiment [3]. For the same compound, affinity in experiment [6] was put at a Ki of 0.3 nM.

As to `CNC(=O)[C@@H](NC(=O)[C@H](OCc1ccc(-c2ccccn2)cc1)[C@H](O)[C@@H](O)[C@@H](OCc1ccc(-c2ccccn2)cc1)C(=O)N[C@H](C(=O)NC)C(C)C)C(C)C`, the values for the EC50 in experiment [5] and in experiment [3] were 3600 nM and 800 nM, respectively. Also, the inhibition constant Ki in experiment [6] was found to be 0.6 nM.

Take `CNC(=O)[C@@H](NC(=O)[C@H](OCc1ccc(-c2cccnc2)cc1)[C@H](O)[C@@H](O)[C@@H](OCc1ccc(-c2cccnc2)cc1)C(=O)N[C@H](C(=O)NC)C(C)C)C(C)C`: the EC50 was above 3000 nM in experiment [4], above 3000 nM in experiment [2], 20000 nM in experiment [5] and 2500 nM in experiment [3]. Also, affinity in experiment [6] was put at a Ki of 0.3 nM.
